Columns and labels:
[1] = Selectivity ratio for binding affinity towards alpha2 and alpha-1 adrenoceptors
Method in brief: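 Ratio of α2 Ki ([³H]clonidine binding) to α1 Ki ([³H]prazosin binding), both measured in rat cortical membrane competition assays.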

[2] = molecular target: T1, Alpha-1B adrenergic receptor (Rattus norvegicus, UniProt P15823); assay: Displacement of [3H]prazosin from Alpha-1B adrenergic receptor of rat liver membrane
T1 sequence (P15823 whole entry): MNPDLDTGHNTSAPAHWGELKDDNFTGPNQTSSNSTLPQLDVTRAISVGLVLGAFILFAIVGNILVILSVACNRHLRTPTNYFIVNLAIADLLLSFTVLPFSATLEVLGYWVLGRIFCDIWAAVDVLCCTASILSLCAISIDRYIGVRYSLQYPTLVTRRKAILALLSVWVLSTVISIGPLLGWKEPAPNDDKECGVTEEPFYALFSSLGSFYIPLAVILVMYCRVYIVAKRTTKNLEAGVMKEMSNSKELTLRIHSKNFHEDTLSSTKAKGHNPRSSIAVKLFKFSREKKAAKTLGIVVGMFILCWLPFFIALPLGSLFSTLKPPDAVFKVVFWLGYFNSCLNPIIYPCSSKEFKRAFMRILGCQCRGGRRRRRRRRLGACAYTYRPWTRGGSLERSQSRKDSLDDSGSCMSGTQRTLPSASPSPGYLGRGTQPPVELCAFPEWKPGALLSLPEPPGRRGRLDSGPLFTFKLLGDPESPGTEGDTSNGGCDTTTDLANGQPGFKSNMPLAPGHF
Method in brief: (§1)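 Triplicate competition binding against 0.2-0.25 nM [³H]prazosin in Tris buffer pH 7.4, 30 min at room temperature. Competitor range 0.1-200 nM. Nonspecific binding defined with 10 µM phentolamine. Reaction stopped by GF/B filtration with two cold Tris washes. Membrane protein 300-400 µg per assay. Ki calculated from the data; mean ± SEM of 3-6 experiments.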

[3] = molecular target: T2, Alpha-1A adrenergic receptor (Rattus norvegicus, UniProt P43140); assay: Displacement of [3H]prazosin from Alpha-1A adrenergic receptor of rat submaxillary gland membranes; assay type: cell membranes, Membrane; method in brief: as §1
T2 sequence (P43140 whole entry): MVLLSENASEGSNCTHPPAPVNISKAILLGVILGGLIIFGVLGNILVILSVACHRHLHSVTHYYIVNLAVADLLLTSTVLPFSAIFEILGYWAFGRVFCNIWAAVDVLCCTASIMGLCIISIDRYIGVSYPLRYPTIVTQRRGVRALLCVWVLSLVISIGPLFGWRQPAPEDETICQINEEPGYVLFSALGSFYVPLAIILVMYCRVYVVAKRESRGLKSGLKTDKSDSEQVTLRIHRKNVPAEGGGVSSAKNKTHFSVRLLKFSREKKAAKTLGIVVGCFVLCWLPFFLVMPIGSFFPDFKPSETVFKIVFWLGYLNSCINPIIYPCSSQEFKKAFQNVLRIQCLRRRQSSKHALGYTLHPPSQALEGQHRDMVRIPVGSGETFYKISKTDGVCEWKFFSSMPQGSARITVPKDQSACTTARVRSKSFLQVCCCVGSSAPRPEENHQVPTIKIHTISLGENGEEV

[4] = molecular target: T3, Adrenergic receptor alpha-1 (Rattus norvegicus, UniProt P15823+P23944+P43140); assay: Displacement of [3H]-prazosin from Alpha-1 adrenergic receptor of rat cortical membranes; assay type: cell membranes, Membrane; method in brief: as §1
T3 sequence (P15823 whole entry): T1 sequence (P15823 whole entry)
T3 sequence (P23944 whole entry): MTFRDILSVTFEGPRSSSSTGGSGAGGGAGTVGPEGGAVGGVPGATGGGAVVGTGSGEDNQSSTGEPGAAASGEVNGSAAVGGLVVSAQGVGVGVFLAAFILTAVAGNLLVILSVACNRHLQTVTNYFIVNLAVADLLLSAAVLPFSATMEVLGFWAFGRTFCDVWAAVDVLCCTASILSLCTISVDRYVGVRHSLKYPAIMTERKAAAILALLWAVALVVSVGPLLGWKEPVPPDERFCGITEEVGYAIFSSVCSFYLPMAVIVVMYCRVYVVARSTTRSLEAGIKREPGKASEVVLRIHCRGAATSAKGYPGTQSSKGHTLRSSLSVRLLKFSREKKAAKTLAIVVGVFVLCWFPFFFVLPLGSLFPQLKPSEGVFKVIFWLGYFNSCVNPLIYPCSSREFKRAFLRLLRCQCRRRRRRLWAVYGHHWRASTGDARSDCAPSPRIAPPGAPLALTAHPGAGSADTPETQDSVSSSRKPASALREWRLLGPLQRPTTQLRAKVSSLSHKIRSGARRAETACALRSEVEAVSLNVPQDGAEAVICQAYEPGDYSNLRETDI
T3 sequence (P43140 whole entry): T2 sequence (P43140 whole entry)

Row | Compound | Ratio [1] | Ki [2] [nM] | Ki [3] [nM] | Ki [4] [nM]
1 | COc1ccccc1N1CCN(Cc2cnc3c4ccccc4nc(O)n23)CC1 | 1550 | – | – | –
2 | COc1ccccc1N1CCN(Cc2cn3c(O)nc4ccccc4c3n2)CC1 | 1030 | – | – | –
3 | COc1ccccc1N1CCN(C[C@H]2CN=C3c4ccccc4N=C(SC)N32)CC1 | 3500 | 1.4 | 1.5 | 1
4 | COc1ccccc1N1CCN(CC2CN=C3c4ccccc4N=C(SC)N32)CC1 (configuration not stated) | 1080 | 3.9 | 0.93 | 0.9
5 | COc1ccccc1N1CCN(C[C@@H]2CN=C3c4ccccc4N=C(SC)N32)CC1 | 62.5 | 667 | 122 | 144
6 | COc1ccccc1N1CCN(C[C@@H]2CN=C3c4ccccc4NC(=O)N32)CC1 | > 384 | 123 | 55 | 26
7 | COc1ccccc1N1CCN(CC2CN3C(=O)Nc4ccccc4C3=N2)CC1 (configuration not stated) | 247 | 5.5 | 0.65 | 0.93
8 | Oc1nc2ccccc2c2ncc(CN3CCN(c4ccccc4Cl)CC3)n12 | 382 | – | – | –
9 | COc1ccccc1N1CCN(C[C@H]2CN=C3c4ccccc4NC(=O)N32)CC1 | 1410 | 0.42 | 0.23 | 0.13

Reference: ChEMBL document CHEMBL1131058, “Studies on quinazolines and 1,2,4-benzothiadiazine 1,1-dioxides. 8.1, 2 synthesis and pharmacological evaluation of tricyclic fused quinazolines and 1,2,4-benzothiadiazine 1,1-dioxides as potential alpha1-adrenoceptor antagonists” (J Med Chem, 1998)
